Most compounds without a hit are left out; they make up all but 2.2% or so of the library.
ERp5 block = inhibitors of ERp5-driven insulin aggregation, primary screen, biochemical, turbidity, absorbance 650 nm, single point; 90 min; inhibition, % at 9.99 µM; 0.05% of 350,000 active; Protein disulfide-isomerase A6 (Homo sapiens), Q15084;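 active means mean replicate inhibition above about 25%, with every replicate also reaching it, limit read from the data, passing the limit was not always enough; inconclusive means only one of those two criteria met; inactive means neither criterion met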
FN deposit inh = inhibitors of fibronectin matrix deposition, primary screen, AH1F cells, Alexa488-fibronectin fluorescence, plate reader; AID 743247, 2014; AH1F fibroblasts, overnight; inhibition, % at 12.6 µM; 0.086% of 350,000 active;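 active means mean inhibition across replicates of 30% or more, regardless of how many single replicates reach that level; inconclusive means mean under 30% yet at least half of replicates reach 30%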;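 further: positive control wells lacked labelled fibronectin entirely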
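Assay system: AH1F fibroblast monolayer, labelled fibronectin deposition. Amount: 10000 cells per well. Also added: labelled fibronectin 24 nM. Compound: single-point pinned compound. Incubation: cell attachment 1 h, compound and FN exposure overnight. Detection: fluorescence after three HBSS washes, excitation 485 nm, emission 525 nm. Read-out: inhibition of fibronectin deposition signal.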
PDI inh = inhibitors of human PDI, primary screen, biochemical, turbidity, single point, plate reader. inhibition, % at 10 µM. Protein disulfide-isomerase (Homo sapiens), P07237. 0.052% of 350,000 active. PDI insulin aggregation turbidity, A650, 90 min;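 active means mean inhibition across replicates of 30% or more, whatever share of single replicates reach that level; inconclusive means mean inhibition below 30% while every single replicate reaches 30%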
Target sequence (P07237 whole entry, looked up): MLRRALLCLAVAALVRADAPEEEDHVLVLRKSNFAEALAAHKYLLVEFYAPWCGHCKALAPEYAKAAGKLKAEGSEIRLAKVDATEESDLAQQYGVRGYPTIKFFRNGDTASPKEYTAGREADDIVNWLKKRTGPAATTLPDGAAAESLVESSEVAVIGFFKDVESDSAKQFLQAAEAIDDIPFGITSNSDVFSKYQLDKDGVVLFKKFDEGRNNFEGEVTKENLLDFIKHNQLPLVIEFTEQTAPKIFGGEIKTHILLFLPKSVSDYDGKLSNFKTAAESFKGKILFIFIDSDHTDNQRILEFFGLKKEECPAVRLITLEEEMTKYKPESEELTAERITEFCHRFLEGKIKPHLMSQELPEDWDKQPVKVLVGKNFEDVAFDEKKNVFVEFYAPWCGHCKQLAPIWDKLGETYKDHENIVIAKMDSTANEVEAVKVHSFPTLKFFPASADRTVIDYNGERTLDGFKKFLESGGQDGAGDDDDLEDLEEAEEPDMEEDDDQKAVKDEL
HIV Env fusion = inhibitors of HIV-1 Env-driven cell-cell fusion, primary screen, HeLa-JRFL effector, CEM21 target cells, luciferase | 1.1% of 360,000 active | AID 651610, 2012 | inhibition, % at 12.3 µM;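 active means mean replicate inhibition score of at least 50 and every replicate individually at or above 50; inconclusive means only one of the two criteria met; inactive means mean below 50 and not all replicates reaching 50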;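 further: 0% = plate neutral controls and 100% = maraviroc near 300 nM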
rRNA inh HTS = reduced GFP signal of wild-type E. coli, primary screen, bacterial rRNA inhibitor project, GFP/RFP fluorescence, OD600, single point. E. coli WT GFP vs humanized-ribosome RFP mutants, 24 h; active compounds read low; DMSO median 0, no signal -100. GFP signal change (wild-type ribosome), % (test concentration not listed). 1.6% of 350,000 active. AID 720706, 2013;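 active means significant combined selectivity score with lowered wild-type GFP, culture density cut under 30%, mutant RFP and density less affected; inactive means any of these conditions unmet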
PvdQ acylase = P. aeruginosa PvdQ acylase inhibitors, primary screen, biochemical, fluorescence, plate reader and imaging, single point; PvdQ acylase [Pseudomonas aeruginosa LESB58]; inhibition, % at 10 µM; purified PvdQ acylase; 0.063% of 340,000 active; in the data active means inhibition above about 30%, passing the limit was not always enough; inconclusive means no clear call, values can overlap the other calls;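 further: 0% = vehicle neutral wells and 100% = reference inhibitor wells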
Numbers without * were called inactive; ? = inconclusive; . = no result given; [ ] = another dose, or the depositor's remark.

SMILES	ERp5 block	FN deposit inh	PDI inh	HIV Env fusion	rRNA inh HTS	PvdQ acylase
CO[C@H]1CN(C)C(=O)c2ccc(NC(=O)c3cccc(F)c3)cc2OC[C@@H](C)N(CC2CC2)C[C@@H]1C	-3	-10	.	17[16.7 µM]	1	.
C[C@@H]1CCCCO[C@H](CN(C)Cc2ccccc2)[C@@H](C)CN([C@@H](C)CO)C(=O)c2cc(NC(=O)Cc3ccccc3)ccc2O1	1	-12	.	-24[16.7 µM]	-1	.
COc1ccc(C)c2sc(NC(=O)CCS(=O)(=O)c3ccccc3)nc12	-1	-11	-1	4	-31*	-13
Cc1noc(C)c1S(=O)(=O)Nc1ccc2c(c1)CC(=O)N([C@@H](C)CO)C[C@H](C)[C@@H](CN(C)Cc1ccncc1)O2	-4	.	.	-10[16.7 µM]	0	.
Cc1ccc(C)c(C(=O)OCC(=O)Nc2cccc(S(=O)(=O)NC3=NCCCCC3)c2)c1	-7	3	-4	-12	-10	-1
Cc1cccc(N2CC(C(=O)Nc3cccc(S(=O)(=O)N4CCCCC4)c3)CC2=O)c1C (stereo unspecified)	-4	-3	12	11	-25*	-7
O=C(NN=Cc1ccc(O)cc1)c1ccccc1NS(=O)(=O)c1cccs1	10	9	1	6	-37*	-4
C[C@H](C(=O)N(C)C[C@@H]1OCc2ccccc2-c2c(n(C)c3ccccc23)C(=O)N([C@@H](C)CO)C[C@H]1C)c1ccccc1	-14	3	.	67*[16.7 µM]	-1	.
CCOc1ccc(NC(=O)COn2nnc3ccc(S(=O)(=O)N4CCOCC4)cc32)cc1	2	-1	-9	11	-29*	-1
COc1cc(C(=O)NC(=S)Nc2ccc3c(c2)OCO3)cc(OC)c1OC	-3	-6	4	-30	13	-5
CN1CCN(C(=O)C[C@H]2CC[C@H]3[C@@H](COC[C@@H](O)CN3Cc3ccc4c(c3)OCO4)O2)CC1	14	7	.	.	1	.
COCOCCn1cc(CN2CCS(=O)(=O)N(Cc3ccc(-c4ccc(Cl)cc4)cc3)C(C)C2=O)nn1 (stereo unspecified)	4	-4	4	57*	.	.
C[C@@H]1ON(C)[C@H]2C[C@H]3c4[nH]c5c(-c6ccccc6)cccc5c4CCN3C[C@@H]12	3	0	.	3	-26*	.
Cc1noc(C)c1NC(=O)Nc1cccc2c1O[C@@H](CN(C)C(=O)Nc1ccc(F)cc1)[C@H](C)CN([C@@H](C)CO)C2=O	.	.	.	-11[16.7 µM]	0	.
COc1cc(C(=O)Nc2nc(-c3cccs3)cs2)cc(OC)c1OC	-3	.	-2	.	-30*	-9
COC(=O)C[C@@H]1C[C@@H]2c3cc(NS(=O)(=O)c4cccc(OC)c4)ccc3O[C@@H]2[C@H](CO)O1	0	.	.	8[16.7 µM]	-7	.
CC(SCc1ccccc1)C(=O)N/N=C/c1ccc2c(c1)OCO2 (stereo unspecified)	.	.	5	.	.	-6
COc1ccccc1Cc1c(-c2ccc(F)cc2)nc2c(C)cc(Br)cn12	-3	6	.	41	-32*	.
COC(=O)C(Cc1ccccc1)NC(=O)C12CC3CC(CC(C3)C1)C2 (stereo unspecified)	-4	4	-3	14	-34*	11
O=C(N[C@@H]1CC[C@@H](CCNS(=O)(=O)c2ccc(Cl)cc2)O[C@H]1CO)c1cnccn1	2	.	.	8[16.7 µM]	-1	.
COC(=O)C1=C(C)N(Cc2ccc(Br)cc2)C(=S)NC1c1ccc(OC)cc1 (stereo unspecified)	4	5	.	34	19	.
C[C@@H]1CCCCO[C@@H](CN(C)CC2CCCCC2)[C@H](C)CN([C@H](C)CO)C(=O)c2cc(NC(=O)c3ccccc3)ccc2O1	-7	5	.	67*[16.7 µM]	-7	.
Cc1ccc(S(=O)(=O)N(C)C[C@@H]2Oc3ccc(NC(=O)Nc4cccc5ccccc45)cc3CC(=O)N([C@H](C)CO)C[C@@H]2C)cc1	0	.	.	56*[16.7 µM]	0	.
CC(C)C#Cc1ccc2c(c1)O[C@H](CN(C)C)[C@@H](C)CN([C@@H](C)CO)S2(=O)=O	0	.	.	-13[16.7 µM]	2	.
O=C(NCCCc1nc2ccccc2[nH]1)c1ccco1	2	0	3	84*	-3	-11
SMILES	ERp5 block	FN deposit inh	PDI inh	HIV Env fusion	rRNA inh HTS	PvdQ acylase
O=C(Nc1ccc(S(=O)(=O)NCc2cccnc2)cc1)c1ccco1	.	-4	3	65*	.	-8
O=C(C[C@@H]1C[C@H]2c3cc(NC(=O)NC4CCCCC4)ccc3O[C@H]2[C@@H](CO)O1)NCc1ccncc1	0	-7	.	61*[16.7 µM]	1	.
O=P(NC1CCCCC1)(c1ccccc1)c1ccccc1	4	4	12	-7	-9	-11
N#C[C@@H]1[C@H](c2ccc(-c3ccccc3F)cc2)[C@@H](CO)N1C(=O)Cc1ccccc1	6	8	.	58*[16.7 µM]	-53	.
C[C@@H]1CN([C@@H](C)CO)C(=O)c2cc(C#CC3(O)CCCC3)cnc2O[C@H]1CN(C)C(=O)Cc1cccnc1	28*	-17	.	-16[16.7 µM]	5	.
O=C(C[C@H]1CC[C@H]2[C@@H](COC[C@@H](O)CN2CC2CCCCC2)O1)NCc1ccc(Cl)cc1	2	-1	.	.	-58	.
COc1cccc(/C=N/Nc2ccc(S(=O)(=O)O)cc2)c1O	.	.	-3	24	.	-11
CCCNC(=O)[C@@H]1[C@@H](CO)[C@@H]2Cn3c(ccc(-c4cccc(OC)c4)c3=O)[C@@H]2N1C	0	.	.	.	0	.
CN1C(=O)c2cc(NC(=O)NC3CCCC3)ccc2OC[C@H]2O[C@H](CC(=O)NCC3CC3)CC[C@@H]21	2	-1	.	-23[16.7 µM]	-1	.
OCCN(Cc1ccccc1)Cc1ccccc1O	0	-3	-12	-7	5	10
COc1ccccc1CNC(=O)C[C@H]1C[C@@H]2c3cc(NC(=O)c4cccnc4)ccc3O[C@@H]2[C@@H](CO)O1	-4	.	.	90*[16.7 µM]	0	.
CC(=O)OCC1=C(C(=O)O)N2C(=O)C(NC(=O)CCn3nc(C)c(Cl)c3C)C2SC1 (stereo unspecified)	12	33*	2	-33	19	13
O=C1c2cccc3c2N(CCC3)C(=O)C1(F)c1ccccc1 (stereo unspecified)	-12	8	4	21	-17*	.
O=C(CSc1nc2ccccc2n1CCc1ccccc1)NC1CC1	2	-5	1	16	-22	-10
COc1ccc(C#Cc2ccc3c(c2)[C@H]2[C@H](CCN2C(=O)c2ccccn2)[C@@H](CO)N3)cc1	9	7	.	.	-3	.
CCCCS(=O)(=O)N1CCN(C(=O)C(=O)c2cccc(C(F)(F)F)c2)CC1	-9	1	.	91*	10	.
